Experimental data taken from ChEMBL document CHEMBL4251655 (Eur J Med Chem, 2018).
Active and inactive are the calls of the source. The calls are words filed in the database; no cut-off is given here.

Target: T1, Mitogen-activated protein kinase kinase kinase 5 (Homo sapiens) (UniProt Q99683)
T1 sequence (whole entry): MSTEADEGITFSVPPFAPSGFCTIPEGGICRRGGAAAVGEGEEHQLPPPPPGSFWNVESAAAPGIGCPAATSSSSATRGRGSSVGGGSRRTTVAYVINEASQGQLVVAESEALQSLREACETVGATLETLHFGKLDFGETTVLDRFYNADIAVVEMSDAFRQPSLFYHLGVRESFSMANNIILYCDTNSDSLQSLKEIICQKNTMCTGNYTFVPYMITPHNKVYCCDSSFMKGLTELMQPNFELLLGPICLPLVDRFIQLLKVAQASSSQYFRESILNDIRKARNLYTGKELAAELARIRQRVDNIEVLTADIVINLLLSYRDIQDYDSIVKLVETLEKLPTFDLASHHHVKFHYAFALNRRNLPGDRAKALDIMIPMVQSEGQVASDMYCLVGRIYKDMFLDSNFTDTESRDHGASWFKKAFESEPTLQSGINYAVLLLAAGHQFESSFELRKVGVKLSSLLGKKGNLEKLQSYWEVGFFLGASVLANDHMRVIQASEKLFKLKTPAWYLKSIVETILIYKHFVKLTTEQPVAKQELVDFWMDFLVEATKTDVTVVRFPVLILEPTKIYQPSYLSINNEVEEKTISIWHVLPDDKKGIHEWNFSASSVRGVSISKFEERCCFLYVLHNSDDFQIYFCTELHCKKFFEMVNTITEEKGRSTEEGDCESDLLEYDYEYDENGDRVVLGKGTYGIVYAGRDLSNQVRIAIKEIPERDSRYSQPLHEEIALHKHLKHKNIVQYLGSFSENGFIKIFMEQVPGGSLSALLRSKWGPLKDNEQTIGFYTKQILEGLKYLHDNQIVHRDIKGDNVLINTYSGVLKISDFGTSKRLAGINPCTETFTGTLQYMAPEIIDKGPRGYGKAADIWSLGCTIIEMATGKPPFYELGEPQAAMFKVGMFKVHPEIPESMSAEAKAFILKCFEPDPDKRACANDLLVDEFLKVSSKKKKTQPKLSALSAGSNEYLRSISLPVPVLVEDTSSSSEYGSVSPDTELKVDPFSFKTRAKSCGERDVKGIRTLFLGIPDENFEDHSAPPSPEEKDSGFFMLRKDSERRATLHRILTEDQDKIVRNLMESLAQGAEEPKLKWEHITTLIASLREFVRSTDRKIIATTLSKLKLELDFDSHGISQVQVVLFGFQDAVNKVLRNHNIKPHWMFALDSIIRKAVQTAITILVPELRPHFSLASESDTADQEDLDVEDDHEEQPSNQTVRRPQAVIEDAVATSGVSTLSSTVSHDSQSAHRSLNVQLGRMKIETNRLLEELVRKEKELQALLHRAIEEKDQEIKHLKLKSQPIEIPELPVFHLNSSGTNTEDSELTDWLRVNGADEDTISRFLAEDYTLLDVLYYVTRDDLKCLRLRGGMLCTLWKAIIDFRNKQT
Experiment: Inhibition of recombinant full length human ASK1 expressed in HEK293/AP1-Luc cells assessed as reduction in autophosphorylation at Thr-838 residue at 10 uM after 30 mins by Western blot analysis
Format: cell-based
Outline: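 Stable HEK293/AP-1luc pools expressing wild-type or K709R full-length human ASK1 (or parental cells) plated in DMEM with 10% FBS, Geneticin and puromycin. Next day, washed in serum-free medium, then treated with 10 μM compound (final) at 37 °C for 30 min. Cells lysed in M-PER with protease/phosphatase inhibitors; protein by BCA; Western blot for ASK1, phospho-Thr838 ASK1 and α-tubulin.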

inhibition: Active
Compound: COc1ccc(S(C)(=O)=O)cc1C(=O)Nc1cccc(-c2nncn2C(C)C)n1
